Activity calls are given as the source filed them. The rule behind the calls is not given here.
Legend:
[1] = Induction of IFN-gamma secretion in human CD161+ CD3+ NKT cells at 10 ug/ml after 18 hrs relative to basal level; assay type: functional
Procedure, shortened: (§1)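 Human Vα24i NKT cell lines were expanded for 10 days on irradiated (3,000 rad) autologous immature DCs with 10 units/ml IL-2. The cells (1 × 10^5) were cocultured with 5 × 10^4 irradiated immature CD14+ DCs plus glycolipid at 10 μg/ml. Supernatants were collected at 18 h and read on a 22-plex Luminex bead panel. Triplicates, mean ± SD.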

[2] = Induction of IL2 secretion in human CD161+ CD3+ NKT cells at 10 ug/ml after 18 hrs relative to basal level; assay type: functional; procedure, shortened: as §1
[3] = Induction of IL12p70 secretion in human CD161+ CD3+ NKT cells at 10 ug/ml after 18 hrs relative to basal level; assay type: functional; procedure, shortened: as §1
[4] = Induction of IL12p40 secretion in human CD161+ CD3+ NKT cells at 10 ug/ml after 18 hrs relative to basal level; assay type: functional; procedure, shortened: as §1
[5] = Induction of RANTES secretion in human CD161+ CD3+ NKT cells at 10 ug/ml after 18 hrs relative to basal level; assay type: functional; procedure, shortened: as §1
[6] = Induction of MIPalpha secretion in human CD161+ CD3+ NKT cells at 10 ug/ml after 18 hrs relative to basal level; assay type: functional; procedure, shortened: as §1
[7] = Induction of MCP1 secretion in human CD161+ CD3+ NKT cells at 10 ug/ml after 18 hrs relative to basal level; assay type: functional; procedure, shortened: as §1
[8] = Induction of IL8 secretion in human CD161+ CD3+ NKT cells at 10 ug/ml after 18 hrs relative to basal level; assay type: functional; procedure, shortened: as §1
[9] = Induction of TNFalpha secretion in human CD161+ CD3+ NKT cells at 10 ug/ml after 18 hrs relative to basal level; assay type: functional; procedure, shortened: as §1
Mus musculus [10] = assay: Increase in CD8/CD4 T cell ratio in BALB/c mouse at 2 ug, iv after 72 hrs by flow cytometry; assay type: functional, organism-based
TC1 = assay: Antitumor activity in TC1 cells xenografted C57BL/6 mouse assessed as suppression of tumor growth at 2 ug, iv; assay type: functional, cell-based
Procedure, shortened: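 C57BL/6 mice (n = 5/group) were inoculated i.v. with TC-1 lung cancer cells. They were then treated i.v. with 2 μg glycolipid per mouse, or 100 μl of 1% DMSO, twice weekly for 4 weeks. Kaplan–Meier survival and body weight were followed, with tumor-free mice as an additional control.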

4T1 = assay: Antitumor activity in mouse 4T1 cells xenografted BALB/c mouse assessed as suppression of tumor growth at 2 ug, iv; assay type: functional, cell-based
Procedure, shortened: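 BALB/c mice (n = 6) were inoculated s.c. with 4T1 breast cancer cells. From day 3 they were treated i.v. with glycolipid or vehicle twice weekly for 4 weeks. Tumor volume was recorded every 3 days for 1 month, and survival was monitored up to 54 days.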

Mus musculus [11] = assay: Induction of IFN-gamma secretion in BALB/c mouse serum at 2 ug, iv after 18 hrs relative to control; assay type: functional
Procedure, shortened: (§2)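 BALB/c mice received an i.v. injection of 100 μl of glycolipid diluted to 20 μg/ml in saline from DMSO stock, with 1% DMSO as vehicle. Serum cytokines/chemokines were measured at 2 and 18 h after injection.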

Mus musculus [12] = assay: Induction of IL1-beta secretion in BALB/c mouse serum at 2 ug, iv after 18 hrs relative to control; assay type: functional; procedure, shortened: as §2
Mus musculus [13] = assay: Induction of IL2 secretion in BALB/c mouse serum at 2 ug, iv after 2 hrs relative to control; assay type: functional; procedure, shortened: as §2
Mus musculus [14] = assay: Induction of IL12p70 secretion in BALB/c mouse serum at 2 ug, iv after 18 hrs relative to control; assay type: functional; procedure, shortened: as §2
Mus musculus [15] = assay: Induction of IL12p40 secretion in BALB/c mouse serum at 2 ug, iv after 18 hrs relative to control; assay type: functional; procedure, shortened: as §2
Mus musculus [16] = assay: Induction of RANTES secretion in BALB/c mouse serum at 2 ug, iv after 2 hrs relative to control; assay type: functional; procedure, shortened: as §2
Mus musculus [17] = assay: Induction of MIPbeta secretion in BALB/c mouse serum at 2 ug, iv after 2 hrs relative to control; assay type: functional; procedure, shortened: as §2
Mus musculus [18] = assay: Induction of MCP1 secretion in BALB/c mouse serum at 2 ug, iv after 2 hrs relative to control; assay type: functional; procedure, shortened: as §2
Mus musculus [19] = assay: Induction of KC secretion in BALB/c mouse serum at 2 ug, iv after 2 hrs relative to control; assay type: functional; procedure, shortened: as §2
Mus musculus [20] = assay: Induction of TNFalpha secretion in BALB/c mouse serum at 2 ug, iv after 18 hrs relative to control; assay type: functional; procedure, shortened: as §2
Mus musculus [21] = assay: Induction of IL3 secretion in BALB/c mouse serum at 2 ug, iv after 2 hrs relative to control; assay type: functional; procedure, shortened: as §2
Mus musculus [22] = assay: Induction of GM-CSF secretion in BALB/c mouse serum at 2 ug, iv after 2 hrs relative to control; assay type: functional; procedure, shortened: as §2
Mus musculus [23] = assay: Induction of IL4 secretion in BALB/c mouse serum at 2 ug, iv after 2 hrs relative to control; assay type: functional; procedure, shortened: as §2
Mus musculus [24] = assay: Induction of IL6 secretion in BALB/c mouse serum at 2 ug, iv after 2 hrs relative to control; assay type: functional; procedure, shortened: as §2
Mus musculus [25] = assay: Induction of IL10 secretion in BALB/c mouse serum at 2 ug, iv after 18 hrs relative to control; assay type: functional; procedure, shortened: as §2
Mus musculus [26] = assay: Induction of IL13 secretion in BALB/c mouse serum at 2 ug, iv after 2 hrs relative to control; assay type: functional; procedure, shortened: as §2
[27] = Induction of IL3 secretion in human CD161+ CD3+ NKT cells at 10 ug/ml after 18 hrs relative to basal level; assay type: functional; procedure, shortened: as §1
[28] = Induction of GM-CSF secretion in human CD161+ CD3+ NKT cells at 10 ug/ml after 18 hrs relative to basal level; assay type: functional; procedure, shortened: as §1
[29] = Induction of IL15 secretion in human CD161+ CD3+ NKT cells at 10 ug/ml after 18 hrs relative to basal level; assay type: functional; procedure, shortened: as §1
[30] = Induction of IL4 secretion in human CD161+ CD3+ NKT cells at 10 ug/ml after 18 hrs relative to basal level; assay type: functional; procedure, shortened: as §1
[31] = Induction of IL6 secretion in human CD161+ CD3+ NKT cells at 10 ug/ml after 18 hrs relative to basal level; assay type: functional; procedure, shortened: as §1
[32] = Induction of IL10 secretion in human CD161+ CD3+ NKT cells at 10 ug/ml after 18 hrs relative to basal level; assay type: functional; procedure, shortened: as §1
[33] = Induction of IL13 secretion in human CD161+ CD3+ NKT cells at 10 ug/ml after 18 hrs relative to basal level; assay type: functional; procedure, shortened: as §1
NKT = assay: Stimulation of cell expansion of human invariant CD161+/ Valpha24+/ CD56+/ CD3+ NKT cells by flow cytometry method; assay type: functional, cell-based
Procedure, shortened: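 CD56+ NK/NKT mixtures (2 × 10^6) were isolated from human leukopaks with anti-CD56 microbeads. They were cocultured with 4 × 10^5 autologous immature CD14+ DCs pulsed with glycolipid at 3 μg/ml, or with 0.3% DMSO, on day 2 for 18 h. Suspension cells were then transferred and kept in 100 units/ml IL-2 with fresh medium every 3 days. On day 9, CD161+/Vα24TCR+ cells were gated by flow cytometry and total Vα24i NKT cells counted. Triplicates, mean ± SD.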

Mus musculus [34] = assay: Activation of dendritic cells in BALB/c mouse at 2 ug, iv after 72 hrs by flow cytometry; assay type: functional, organism-based
Procedure, shortened: (§3)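 BALB/c mice (n = 4/group) were given 100 μl of glycolipid at 20 μg/ml in saline i.v., or 100 μl of 1% DMSO. Spleens were harvested after 72 h and splenocyte subsets counted by flow cytometry: mature DCs as CD11c+/CD80+/CD86+, activated NK as U5A2-13Ag+/CD3−/CD69+, activated NKT as U5A2-13Ag+/CD3+/CD69+. Assays were run in duplicate, mean ± SD.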

Mus musculus [35] = assay: Activation of natural killer cells in BALB/c mouse at 2 ug, iv after 72 hrs by flow cytometry; assay type: functional, organism-based; procedure, shortened: as §3
Mus musculus [36] = assay: Activation of NKT cells in BALB/c mouse at 2 ug, iv after 72 hrs by flow cytometry; assay type: functional, organism-based; procedure, shortened: as §3
Mus musculus [37] = assay: Activation of B cells in BALB/c mouse at 2 ug, iv after 72 hrs by flow cytometry; assay type: functional, organism-based

For `CCCCCCCCCCCCCC[C@@H](O)[C@@H](O)[C@H](CO[C@H]1O[C@H](CO)[C@H](O)[C@H](O)[C@H]1O)NC(=O)CCCCCCCCCCc1ccccc1`, the Activity [1] was 6.2, the Activity [2] was 3.9 and the Activity [3] was 3. For the same molecule, the Activity [4] was 2.1, the Activity [5] was 1.6 and the Activity [6] was 3.4. For the same molecule, the Activity [7] was 0.6, the Activity [8] was 1.8 and the Activity [9] was 7.4. For the same molecule, the Activity (Mus musculus [10]) was “Active”, the Activity (TC1) was “Active” and the Activity (4T1) was “Active”. For the same molecule, the Activity (Mus musculus [11]) was 166.1, the Activity (Mus musculus [12]) was 3.4 and the Activity (Mus musculus [13]) was 50.5. It also gave an Activity (Mus musculus [14]) of 1.6, an Activity (Mus musculus [15]) of 2.4 and an Activity (Mus musculus [16]) of 2.2. It also gave an Activity (Mus musculus [17]) of 5.1, an Activity (Mus musculus [18]) of 23.6 and an Activity (Mus musculus [19]) of 6.9. The Activity (Mus musculus [20]) was 45.6, the Activity (Mus musculus [21]) was 1.9 and the Activity (Mus musculus [22]) was 2.7. It also gave an Activity (Mus musculus [23]) of 49.6, an Activity (Mus musculus [24]) of 5.8 and an Activity (Mus musculus [25]) of 1.3. For the same molecule, the Activity (Mus musculus [26]) was 7.7, the Activity [27] was 2.5 and the Activity [28] was 5.4. The Activity [29] was 2.7, the Activity [30] was 1.9 and the Activity [31] was 2.1. For the same molecule, the Activity [32] was 1.8, the Activity [33] was 1.6 and the Activity (NKT) was “Active”. The Activity (Mus musculus [34]) was “Active”, the Activity (Mus musculus [35]) was “Active” and the Activity (Mus musculus [36]) was “Active”. For the same molecule, the Activity (Mus musculus [37]) was “Active”.

Reference: ChEMBL document CHEMBL1145518, “Potent immune-modulating and anticancer effects of NKT cell stimulatory glycolipids” (2007)
